Consider 1 compound from ChEMBL document CHEMBL3102735, “Enhancing the pharmacodynamic profile of a class of selective COX-2 inhibiting nitric oxide donors” (Bioorg Med Chem, 2014).

Molecules are shown by their SMILES.

Series [1] deals with T1, Prostaglandin G/H synthase 2 (Mus musculus, UniProt Q05769).
T1 sequence (Q05769 whole entry): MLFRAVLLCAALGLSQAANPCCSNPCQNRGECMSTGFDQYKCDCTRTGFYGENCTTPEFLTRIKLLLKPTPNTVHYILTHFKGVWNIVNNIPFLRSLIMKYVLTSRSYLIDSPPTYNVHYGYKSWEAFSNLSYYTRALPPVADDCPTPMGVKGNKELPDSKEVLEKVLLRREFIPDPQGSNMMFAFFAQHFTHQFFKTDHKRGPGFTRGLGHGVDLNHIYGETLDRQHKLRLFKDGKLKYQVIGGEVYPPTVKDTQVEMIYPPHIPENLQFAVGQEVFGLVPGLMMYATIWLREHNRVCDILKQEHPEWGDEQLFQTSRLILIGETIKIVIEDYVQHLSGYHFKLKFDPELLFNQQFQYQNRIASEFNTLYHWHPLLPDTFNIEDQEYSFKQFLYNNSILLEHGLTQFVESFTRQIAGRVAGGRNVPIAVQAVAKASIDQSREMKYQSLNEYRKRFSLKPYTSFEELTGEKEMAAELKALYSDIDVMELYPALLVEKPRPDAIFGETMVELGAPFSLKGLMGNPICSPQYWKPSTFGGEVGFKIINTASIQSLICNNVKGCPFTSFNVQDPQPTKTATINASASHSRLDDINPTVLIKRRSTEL
In words: Inhibition of LPS-induced COX-2 in mouse J774 cells using arachidonic acid as substrate assessed as inhibition of prostaglandin E2 production preincubated for 15 mins followed by substrate addition measured after 30 mins by RIA. The series is classed as cell-based.

The nature of series [2]: Stability of the compound in phosphate buffer saline assessed as compound remaining at pH 7.4 after 120 mins by LC-MS/MS analysis. Format: physicochemical. Particulars: read-out: Stability; call rule not given here. The procedure, abridged:
(§1)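 Compound (12 µL of 1 mM DMSO solution into 588 µL medium) incubated in PBS pH 7.4, pepsin-free SGF pH 1.5, or EDTA rat plasma. Aliquots taken at 0, 30, 60, 120 min and quenched with ice-cold acetonitrile containing internal standard; parent remaining as percent.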

The subject of series [3] is J774. Nature of the series: Selectivity index, ratio of IC50 for COX-1 to IC50 for COX-2 in mouse J774 cells. Format: cell-based. An outline of the steps: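 J774 macrophages stimulated 24 h with E. coli LPS (10 µg/mL) to induce COX-2, with or without compound (0.01–10 µM); supernatant PGE2 by RIA. Triplicate wells, three experiments, percent inhibition versus control, IC50 by sigmoidal fit; selectivity as COX-1/COX-2 IC50 ratio.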

The test system of series [4] is Rattus norvegicus. Nature of the series: Volume of distribution at steady state in Wistar rat at 10 mg/kg, iv by LC-MS/MS analysis. Format: ADME, organism-based. Also noted: dose 10 mg/kg, route intravenous. The following applies: in vivo.
In series [5] the test system is Rattus norvegicus. In words: Drug metabolism in Wistar rat plasma assessed as 2-(1-(4-fluorophenyl)-2-methyl-5-(4-(methylsulfonyl)phenyl)-1H-pyrrol-3-yl)-N-(2-hydroxyethyl)acetamide metabolite at 10 mg/kg, iv up to 6 hrs by LC-MS/MS analysis. The following applies: in vivo. The series is classed as ADME, organism-based. Set-up: dose 10 mg/kg, route intravenous. An outline of the steps:
(§2)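 Male Han Wistar rats, three per route, single 10 mg/kg/5 mL dose iv or po in 5% DMSO, 5% Cremophor EL, 0.1% Tween 80 in 150 mM phosphate buffer pH 7. Jugular-vein blood sampled, plasma methanol-precipitated, parent and hydroxy metabolite quantified by LC–MS/MS in positive ESI MRM mode (LLOQ 1–15 ng/mL).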

In series [6] the test system is Liver. Nature of the series: Induction of nitric oxide production in Wistar rat liver homogenate assessed as nitrite level at 1 mM. Particulars: TDE = time-dependent effect. Format: functional, tissue-based.
Series [7] concerns Mus musculus. Nature of the series: Antihyperalgesic activity in Swiss albino mouse assessed as reduction in carrageenan-induced inflammation at 20 mg/kg, po after 60 mins relative to control. Also noted: scale not given: the % may be the effect or the level left. The series is classed as functional.
For series [8], the system named is Plasma. Nature of the series: Metabolic stability in Wistar rat plasma at 10 mg/kg, iv up to 6 hrs by LC-MS/MS analysis. Set-up: dose 10 mg/kg, route intravenous. The following applies: in vivo. Format: ADME, organism-based.
For series [9], the system named is Mus musculus. In words: Analgesic activity in Swiss albino mouse assessed as reduction of acetic acid-induced writhing at 20 mg/kg, po measured every 10 mins after 5 mins of administration relative to control. Set-up: scale not given: the % may be the effect or the level left. Format: functional. The procedure, abridged:
(§3)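 Male Swiss albino mice (23–25 g), compound given orally in CMC vehicle; writhing induced by 0.6% acetic acid (10 mL/kg) ip. Stretching movements counted for 10 min, starting 5 min after administration; percent reduction versus CMC-treated animals.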
Background: An intraperitoneal irritant provokes the stretching counted in writhing tests.

A short description of series [10]: Stability of the compound in phosphate buffer saline assessed as compound remaining at pH 7.4 after 30 mins by LC-MS/MS analysis. The series is classed as physicochemical. The following applies: read-out: Stability. An outline of the steps:
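1 mM DMSO stock added to 0.01 M PBS (pH 7.4) or 0.05 M simulated gastric fluid without pepsin (pH 1.5 with HCl); incubated in hybridisation oven; aliquots at 0, 30, 60, 120 min quenched with ice-cold acetonitrile containing internal standard; parent remaining (%) measured.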

Series [11] has as its system Mus musculus. Nature of the series: Analgesic activity in Swiss albino mouse assessed as reduction of acetic acid-induced writhing at 40 mg/kg, po measured every 10 mins after 5 mins of administration relative to control. Format: functional. Also noted: scale not given: the % may be the effect or the level left. An outline of the steps: as §3
Series [12] deals with Mus musculus. In words: Antihyperalgesic activity in Swiss albino mouse assessed as reduction in carrageenan-induced inflammation at 40 mg/kg, po after 90 mins relative to control. The series is classed as functional. Also noted: scale not given: the % may be the effect or the level left.
Series [13] can be described thus: Metabolic stability in Sprague-Dawley rat plasma assessed as compound remaining after 60 mins by LC-MS/MS analysis. The series is classed as ADME, cell-free. Particulars: read-out: Stability. The procedure, abridged: as §1
Series [14] concerns Liver. Nature of the series: Induction of nitric oxide production in Wistar rat liver homogenate assessed as nitrate level at 1 mM. Format: functional, tissue-based. The following applies: TDE = time-dependent effect.
The test system of series [15] is Rattus norvegicus. In words: Drug metabolism in Wistar rat plasma assessed as 2-(1-(4-fluorophenyl)-2-methyl-5-(4-(methylsulfonyl)phenyl)-1H-pyrrol-3-yl)-N-(2-hydroxyethyl)acetamide metabolite at 10 mg/kg, po up to 6 hrs by LC-MS/MS analysis. Format: ADME, organism-based. Set-up: dose 10 mg/kg, route oral. Particulars: in vivo. An outline of the steps:
as §2

In general, IC50 refers to the concentration needed to halve the response being measured. The term Vdss denotes the apparent volume that relates the amount in the body to the concentration in plasma or blood. For `Cc1c(CC(=O)NCCO[N+](=O)[O-])cc(-c2ccc(S(C)(=O)=O)cc2)n1-c1ccc(F)cc1`, the IC50 in series [1] is 249 nM. Further, in series [2], the remaining at 2 h turned out to be 100%. For the same compound, the Ratio IC50 in series [3] is more than 42. In series [4], this compound returned a Vdss of 367 mL. The Drug metabolism entry in [5] and in series [15] was “Active” in each case. Moreover, the Activity result in series [6] is “tde”; in series [7] it was 30%; in [9], 77%; in series [11], 75%; in [12], 29%; in series [14] it was “tde”. Moreover, the Stability entry in series [8] is given as “Stable”. In addition, the remaining at 0.5 h in series [10] was 100%. Also, the remaining at 1 h in series [13] amounted to 100%.
